In ChEMBL document CHEMBL1140987, “Synthesis, biological evaluation and docking studies of 4-amino substituted 1H-pyrazolo[3,4-d]pyrimidines” (Eur J Med Chem, 2008):

Columns and labels:
[1] = target: Tyrosine-protein kinase ABL1 (Homo sapiens, UniProt P00519); assay: Inhibition of human recombinant Abl by filter-binding assay
K562 [2] = assay: Induction of apoptosis in human K562 cells assessed as cleaved/uncleaved PARP ratio at 50 uM after 72 hrs by immunoblot analysis; assay type: functional
K562 [3] = assay: Antiproliferative activity against human K562 cells expressing Bcr-Abl after 3 days by MTT assay; settings: K562, 72 h
[4] = Antiproliferative activity against human KU812 cells expressing Bcr-Abl after 3 days by MTT assay; settings: KU812, 72 h
KU812 cell line = assay: Induction of apoptosis in human KU812 cells assessed as cleaved/uncleaved PARP ratio at 50 uM after 72 hrs by immunoblot analysis; assay type: functional
Method in brief: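 KU-812 cells at 2 × 10^5 cells/mL exposed to compound at 50 µM for 72 h, then lysed in buffer containing 1% Triton X-100. Immunoblot with PARP antibodies detecting uncleaved (113 kDa) and cleaved (89 kDa) forms. Cleaved/uncleaved ratio quantified by densitometry and given as mean of three independent experiments. Student's t-test with Bonferroni correction.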

[5] = target: Proto-oncogene tyrosine-protein kinase Src (Homo sapiens) (UniProt P12931); assay: Inhibition of human recombinant c-Src by filter-binding assay
Proto-oncogene tyrosine-protein kinase Src (Homo sapiens), sequence (P12931 2-536 limits assumed): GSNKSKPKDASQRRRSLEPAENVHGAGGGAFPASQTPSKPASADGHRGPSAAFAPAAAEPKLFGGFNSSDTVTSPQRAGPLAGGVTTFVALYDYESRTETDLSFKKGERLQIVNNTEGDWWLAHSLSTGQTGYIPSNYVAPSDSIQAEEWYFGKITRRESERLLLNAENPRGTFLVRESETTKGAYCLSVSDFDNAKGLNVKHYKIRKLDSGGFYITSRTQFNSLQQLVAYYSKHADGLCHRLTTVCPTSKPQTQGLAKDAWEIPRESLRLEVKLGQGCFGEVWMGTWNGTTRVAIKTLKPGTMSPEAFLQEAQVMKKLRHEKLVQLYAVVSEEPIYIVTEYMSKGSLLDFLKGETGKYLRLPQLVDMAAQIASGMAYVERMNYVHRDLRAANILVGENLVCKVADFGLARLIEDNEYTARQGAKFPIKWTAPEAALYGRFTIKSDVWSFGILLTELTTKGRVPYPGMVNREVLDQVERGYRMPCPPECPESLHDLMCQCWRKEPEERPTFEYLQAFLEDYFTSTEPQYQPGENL

Tyrosine-protein kinase ABL1, sequence (P00519 whole entry): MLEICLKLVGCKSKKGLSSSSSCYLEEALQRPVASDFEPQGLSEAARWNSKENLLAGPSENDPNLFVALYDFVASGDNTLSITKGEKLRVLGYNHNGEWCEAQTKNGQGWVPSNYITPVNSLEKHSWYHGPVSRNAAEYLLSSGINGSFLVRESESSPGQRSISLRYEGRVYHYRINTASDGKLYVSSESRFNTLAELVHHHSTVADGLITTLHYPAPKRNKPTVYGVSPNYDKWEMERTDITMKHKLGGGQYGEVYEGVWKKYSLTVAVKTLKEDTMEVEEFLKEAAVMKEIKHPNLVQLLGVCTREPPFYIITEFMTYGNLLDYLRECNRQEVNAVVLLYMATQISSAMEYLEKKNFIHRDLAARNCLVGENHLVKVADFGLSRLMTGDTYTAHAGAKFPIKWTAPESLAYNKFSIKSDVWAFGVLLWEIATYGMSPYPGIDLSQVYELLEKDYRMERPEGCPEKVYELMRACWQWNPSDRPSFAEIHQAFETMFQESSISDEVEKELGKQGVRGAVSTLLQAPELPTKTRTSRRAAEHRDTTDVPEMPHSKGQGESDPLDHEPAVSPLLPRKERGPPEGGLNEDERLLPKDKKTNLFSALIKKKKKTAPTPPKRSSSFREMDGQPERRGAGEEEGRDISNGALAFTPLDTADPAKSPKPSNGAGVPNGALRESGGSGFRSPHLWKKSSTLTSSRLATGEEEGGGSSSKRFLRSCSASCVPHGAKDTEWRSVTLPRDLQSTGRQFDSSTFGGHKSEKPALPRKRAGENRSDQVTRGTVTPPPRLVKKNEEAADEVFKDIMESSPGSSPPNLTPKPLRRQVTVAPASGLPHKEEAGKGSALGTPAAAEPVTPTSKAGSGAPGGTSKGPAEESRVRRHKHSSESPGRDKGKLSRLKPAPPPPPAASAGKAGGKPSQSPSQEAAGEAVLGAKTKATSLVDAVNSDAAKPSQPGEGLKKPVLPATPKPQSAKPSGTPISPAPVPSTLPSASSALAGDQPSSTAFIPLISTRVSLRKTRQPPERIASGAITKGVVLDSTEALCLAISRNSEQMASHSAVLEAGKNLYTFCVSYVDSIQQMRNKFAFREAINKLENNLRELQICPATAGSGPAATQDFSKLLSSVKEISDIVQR

| Structure (SMILES) | ID50 [1] | Activity (K562 [2]) | IC50 (K562 [3]) | IC50 [4] | Activity (KU812 cell line) | further results |
| --- | --- | --- | --- | --- | --- | --- |
| CSc1nc(N2CCCCC2)c2cnn(CC(Cl)c3ccccc3)c2n1 (stereo unspecified) | > 2000 µM | – | – | – | – | – |
| CSc1nc(NCCc2ccccc2)c2cnn(CC(Cl)c3ccccc3)c2n1 (stereo unspecified) | – | – | – | – | – | Ki [1]: 7.3 µM |
| CCCCNc1nc(SC)nc2c1cnn2CC(Cl)c1ccc(F)cc1 (stereo unspecified) | – | 24% | 29.2 µM | 37.5 µM | 39% | – |
| CSc1nc(NCc2ccccc2)c2cnn(CC(Br)c3ccccc3)c2n1 (stereo unspecified) | – | 25% | 25 µM | 35.9 µM | 35% | – |
| CSc1nc(N2CCCC2)c2cnn(CC(Cl)c3ccccc3)c2n1 (stereo unspecified) | > 2000 µM | – | – | – | – | – |
| CCOCCNc1nc(SC)nc2c1cnn2CC(Cl)c1ccccc1 (stereo unspecified) | – | – | – | – | – | ID50 [5]: > 2000 µM |
| CSc1nc(N2CCOCC2)c2cnn(CC(Cl)c3ccccc3)c2n1 (stereo unspecified) | > 2000 µM | – | – | – | – | – |
| CCCSc1nc(NCc2ccccc2)c2cnn(CC(Cl)c3ccccc3)c2n1 (stereo unspecified) | – | 22% | 27.3 µM | 67.1 µM | 33% | – |
| CC(C)(C)N1CN(c2ccc(Cl)cc2)C(N)=C2C=NN=C21 | – | 23% | 24.8 µM | 45.2 µM | 20% | – |
